Here are results for 38 compounds from ChEMBL document CHEMBL4376818, “Discovery of Novel Pyrazolo-pyridone DCN1 Inhibitors Controlling Cullin Neddylation” (J Med Chem, 2019).

Data set [1] has as its target DCN1-like protein 1/NEDD8-conjugating enzyme Ubc12 (Homo sapiens, UniProt Q96GG9). Nature of the data set: Inhibition of biotinylated DCN1 (unknown origin) - AlexaFluor488 labelled UBE2M (unknown origin) protein-protein interaction after 1 hr by TR-FRET assay.
The next data set has as its system BJ. Nature of the data set: Cytotoxicity against human BJ cells assessed as cell growth inhibition after 72 hrs by Celltiter-Glo assay. It counts as cell-based. The method, boiled down:
(§1)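 Cells were seeded overnight at 37 °C, 5% CO2, at densities validated for logarithmic growth (BJ 1000 cells/well, HCC95 600 cells/well), then treated with ten 3-fold serial dilutions from DMSO stocks for 72 h. […] Fit on a semi-log plot; ≥3 technical and 2 biological replicates.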

Data set [2] has as its system HCC95. Kind of data set: Cytotoxicity against human HCC95 cells overexpressing DCN1 assessed as cell growth inhibition after 72 hrs by Celltiter-Glo assay. The data set is classed as cell-based. Conditions: HCC95, 72 h. Put shortly: as §1
The test system of data set [3] is HCC95. Nature of the data set: Induction of ROS generation in human HCC95 cells at 30 uM after 5 hrs by H2DCFDA dye based fluorescence assay. It counts as functional, cell-based. The method, boiled down: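 HCC95 cells were seeded at 25,000 cells/well and incubated overnight. They were PBS-washed, loaded with DCFDA for 45 min at 37 °C in the dark, washed twice, then exposed to compound in buffer for 5 h at 37 °C in the dark. Fluorescence was read at Ex/Em 485/535 nm.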

Data set [4] in a line: Half life in mouse microsomes at 0.8 uM. It counts as ADME, Microsome. Put shortly: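 Oxidative metabolic stability in murine liver microsomes, drug at 0.8 µM. Half-life is reported as mean ± SD from at least one independent experiment run in triplicate.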
Data set [5] can be described thus: Kinetic aqueous solubility of compound at pH 7.4. The data set is classed as physicochemical. Conditions: buffer, read-out: Kinetic_solubility. The method, boiled down:
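Kinetic aqueous solubility was measured in pH 7.4 buffer. Values are reported as means ± standard deviation from at least one independent experiment run in triplicate.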

The target of data set [6] is DCN1-like protein 2 (Homo sapiens) (UniProt Q6PH85). Nature of the data set: Inhibition of DCN2 (unknown origin) assessed as decrease in DCN1-stimulated NEDD8 transfer from UBE2M to CUL2 at 10 uM after 10 sec by pulse-chase assay.
DCN1-like protein 2 (Homo sapiens), sequence (Q6PH85 whole entry): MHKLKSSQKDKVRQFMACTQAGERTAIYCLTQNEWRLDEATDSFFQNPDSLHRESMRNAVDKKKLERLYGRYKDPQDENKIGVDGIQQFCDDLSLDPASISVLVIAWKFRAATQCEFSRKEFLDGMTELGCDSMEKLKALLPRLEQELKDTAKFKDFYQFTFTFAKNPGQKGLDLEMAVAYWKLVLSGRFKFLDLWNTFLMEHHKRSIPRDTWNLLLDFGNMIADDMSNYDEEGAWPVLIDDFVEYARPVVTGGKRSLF
Data set [7] has as its target T1, DCN1-like protein 3 (Homo sapiens) (UniProt Q8IWE4).
T1 sequence (whole entry): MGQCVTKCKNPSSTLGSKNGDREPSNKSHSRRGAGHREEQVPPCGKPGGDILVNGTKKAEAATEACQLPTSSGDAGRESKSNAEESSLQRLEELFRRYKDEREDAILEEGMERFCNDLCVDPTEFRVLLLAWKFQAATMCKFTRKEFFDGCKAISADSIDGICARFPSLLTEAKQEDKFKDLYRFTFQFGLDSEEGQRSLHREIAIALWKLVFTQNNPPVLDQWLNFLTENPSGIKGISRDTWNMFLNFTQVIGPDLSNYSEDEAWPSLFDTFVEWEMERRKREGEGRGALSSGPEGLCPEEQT
Nature of the data set: Inhibition of DCN3 (unknown origin) assessed as decrease in DCN1-stimulated NEDD8 transfer from UBE2M to CUL2 at 120 uM after 10 sec by pulse-chase assay.

Data set [8] deals with T2, DCN1-like protein 4 (Homo sapiens) (UniProt Q92564).
T2 sequence (whole entry): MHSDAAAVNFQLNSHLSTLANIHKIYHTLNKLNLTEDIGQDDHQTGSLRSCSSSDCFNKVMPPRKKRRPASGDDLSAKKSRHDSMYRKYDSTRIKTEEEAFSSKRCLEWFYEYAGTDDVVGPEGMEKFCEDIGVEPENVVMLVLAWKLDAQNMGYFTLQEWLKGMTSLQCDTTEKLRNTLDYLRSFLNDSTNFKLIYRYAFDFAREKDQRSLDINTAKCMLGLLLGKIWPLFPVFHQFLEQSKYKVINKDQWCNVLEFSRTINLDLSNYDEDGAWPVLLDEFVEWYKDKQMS
Nature of the data set: Inhibition of DCN4 (unknown origin) assessed as decrease in DCN1-stimulated NEDD8 transfer from UBE2M to CUL2 at 60 uM after 10 sec by pulse-chase assay.

The target of data set [9] is T3, DCN1-like protein 5 (Homo sapiens) (UniProt Q9BTE7).
T3 sequence (whole entry): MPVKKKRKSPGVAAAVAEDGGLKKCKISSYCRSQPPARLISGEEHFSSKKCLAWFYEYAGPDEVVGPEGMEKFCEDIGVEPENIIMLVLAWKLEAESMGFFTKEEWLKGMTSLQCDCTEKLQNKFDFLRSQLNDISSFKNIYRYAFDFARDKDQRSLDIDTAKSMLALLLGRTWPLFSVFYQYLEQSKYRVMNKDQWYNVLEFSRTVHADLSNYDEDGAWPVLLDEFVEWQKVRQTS
Kind of data set: Inhibition of DCN5 (unknown origin) assessed as decrease in DCN1-stimulated NEDD8 transfer from UBE2M to CUL2 at 60 uM after 10 sec by pulse-chase assay.

Each structure is given as a SMILES string. ≈ marks a conversion by molar mass, not a printed value. Calls of active or inactive are those of the source. The rule behind the calls is not given here.

DCN1-like protein 1/NEDD8-conjugating enzyme Ubc12, sequence (Q96GG9 whole entry): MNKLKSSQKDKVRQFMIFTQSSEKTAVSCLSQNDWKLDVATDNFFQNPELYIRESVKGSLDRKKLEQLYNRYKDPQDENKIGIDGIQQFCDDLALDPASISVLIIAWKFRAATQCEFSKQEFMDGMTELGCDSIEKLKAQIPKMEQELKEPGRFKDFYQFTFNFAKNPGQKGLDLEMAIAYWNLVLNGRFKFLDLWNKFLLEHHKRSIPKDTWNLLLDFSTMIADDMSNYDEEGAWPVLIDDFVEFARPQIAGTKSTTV
DCN1-like protein 1/NEDD8-conjugating enzyme Ubc12, sequence (P61081 whole entry, further chain): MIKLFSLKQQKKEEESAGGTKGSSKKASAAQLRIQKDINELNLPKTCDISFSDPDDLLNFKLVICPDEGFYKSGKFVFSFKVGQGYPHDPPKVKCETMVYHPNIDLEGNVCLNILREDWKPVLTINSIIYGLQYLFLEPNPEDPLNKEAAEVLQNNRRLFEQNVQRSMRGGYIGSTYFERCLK

Turning to `Cc1cccc(C(=O)N[C@@H]2C(=O)Nc3c(c(C)nn3-c3ccccn3)[C@@H]2c2ccc(F)cc2)c1`, the IC50 in data set [1] was more than 15 µM.
Regarding `CCN1C(=O)[C@@H](NC(=O)c2cccc(C)c2)[C@@H](c2ccc(F)cc2)c2c(C)nn(C3CCCC3)c21`, the IC50 in data set [1] stood at 0.8 µM.
Same read-out and setting: under `Cc1cccc(C(=O)N[C@@H]2C(=O)Nc3c(c(C)nn3-c3ccccc3)[C@@H]2c2cccc(F)c2)c1` stands 7.1 µM; under `Cc1ccc(C(=O)N[C@@H]2C(=O)Nc3c(c(C)nn3-c3ccccc3)[C@@H]2c2ccc(F)cc2)cc1`, more than 15 µM.
In the case of `Cc1cccc(C(=O)N[C@@H]2C(=O)N(C(C)C)c3c(c(C)nn3-c3ccccc3)[C@@H]2c2ccc(F)cc2)c1`, the midpoint of inhibition in data set [1], the IC50, lay at 4.1 µM.
As for `Cc1nn(-c2ccccc2)c2c1[C@H](c1ccc(F)cc1)[C@H](NC(=O)c1cccc(I)c1)C(=O)N2`, the half-inhibitory concentration (IC50) in [1] was found to be 7.1 µM.
Still for that read-out and setting: under `Cc1cccc(C(=O)N[C@@H]2C(=O)Nc3c(c(C)nn3Cc3ccccc3)[C@@H]2c2ccc(F)cc2)c1` stands more than 15 µM.
On the same count and under the same terms, the figure for `Cc1cccc(C(=O)N[C@@H]2C(=O)Nc3c(c(C)nn3-c3ccccc3)[C@@H]2Cc2ccccc2)c1` is 3 µM.
On the same count and under the same terms, under `Cc1cccc(C(=O)N[C@@H]2C(=O)Nc3n[nH]c(C)c3[C@@H]2c2ccc(F)cc2)c1` stands more than 15 µM.
For `CCCN1C(=O)[C@@H](NC(=O)c2cccc(C)c2)[C@@H](c2ccc(F)cc2)c2c1nn(CCC)c2C`, the EC50 with BJ and in the data set on HCC95 [2] was more than 25 µM each time.
With `Cc1cccc(C(=O)N[C@@H]2C(=O)Nc3c(c(C)nn3-c3ccccc3)[C@@H]2C2CCCCC2)c1`, half-maximal inhibition in data set [1] (IC50) was put at 1.3 µM.
Still for that read-out and setting: the figure for `Cc1cncc(C(=O)N[C@@H]2C(=O)Nc3c(c(C)nn3-c3ccccc3)[C@@H]2c2ccc(F)cc2)c1` is more than 15 µM; for `Cc1cccc(C(=O)N[C@@H]2C(=O)Nc3c(c(C)nn3-c3ccccc3)[C@@H]2c2ccccc2)c1` it is 4 µM; for `Cc1cccc(C(=O)N[C@@H]2C(=O)N(C)c3c(c(C)nn3C(C)(C)C)[C@@H]2c2ccc(F)cc2)c1` it is 2.3 µM.
The compound `CCC[C@H]1c2c(C)nn(-c3ccccc3)c2NC(=O)[C@H]1NC(=O)c1cccc(C)c1` displayed an IC50 in [1] of 3.1 µM. This IC50 and that of the compound before are within 1.5-fold of each other.
On the same count and under the same terms, under `Cc1nn(-c2ccccc2)c2c1[C@H](c1ccc(F)cc1)[C@H](NC(=O)c1ccccc1)C(=O)N2` stands 13 µM; under `CC(=O)N1C(=O)[C@@H](NC(=O)c2cccc(C)c2)[C@@H](c2ccc(F)cc2)c2c(C)nn(-c3ccccc3)c21`, 5.6 µM; under `Cc1nn(-c2ccccc2)c2c1[C@H](c1ccc(F)cc1)[C@H](NC(=O)c1cccc(C(C)(C)C)c1)C(=O)N2`, more than 15 µM.
For `Cc1cccc(C(=O)N[C@@H]2C(=O)Nc3c(c(C)nn3-c3ccccc3)[C@@H]2c2ccc(F)nc2)c1`, in data set [1], 3.5 µM corresponded to half-maximal inhibition (IC50).
Turning to `CCOC1=Nc2c(c(C)nn2-c2ccccc2)[C@H](c2ccc(F)cc2)[C@@H]1NC(=O)c1cccc(C)c1`, the EC50 in the data set on BJ and with HCC95 [2] was more than 25 µM each time.
Compound `Cc1ccccc1C(=O)N[C@@H]1C(=O)Nc2c(c(C)nn2-c2ccccc2)[C@@H]1c1ccc(F)cc1` gave an IC50 in [1] of more than 15 µM.
The same measure, in the same setting: under `Cc1cccc(C(=O)N[C@@H]2C(=O)Nc3c(c(C)nn3C3CC3)[C@@H]2c2ccc(F)cc2)c1` stands 2 µM; under `Cc1cccc(C(=O)N[C@@H]2C(=O)Nc3c(c(C)nn3-c3ccccc3)[C@@H]2c2cccnc2)c1`, more than 15 µM; under `CC(=O)CN1C(=O)[C@@H](NC(=O)c2cccc(C)c2)[C@@H](c2ccc(F)cc2)c2c(C)nn(-c3ccccc3)c21`, 7.1 µM.
The compound `Cc1nn(-c2ccccc2)c2c1[C@H](c1ccc(F)cc1)[C@H](NC(=O)c1ccc(Cl)c(Cl)c1)C(=O)N2` showed an IC50 in [1] of more than 15 µM.
In data set [1], `CCCn1nc(C)c2c1NC(=O)[C@@H](NC(=O)c1cccc(C)c1)[C@H]2c1ccc(F)cc1` returned an IC50 of 1.2 µM.
`Cc1cccc(C(=O)N[C@@H]2C(=O)Nc3c(c(C)nn3C(C)(C)C)[C@@H]2c2ccc(F)cc2)c1` had an IC50 in data set [1] of 0.5 µM.
Turning to `CCCCN1CCC(N(Cc2ccccc2)C(=O)Nc2ccc(Cl)c(Cl)c2)CC1`, in the data set with HCC95 [3], the result was inactive.
`CCCn1nc(C)c2c1N(CC)C(=O)[C@@H](NC(=O)c1cccc(C)c1)[C@H]2c1ccc(F)cc1` (racemic): the IC50 in [1] was 0.2 µM. Moreover, the EC50 in the data set on BJ and with HCC95 [2] was more than 25 µM each time. Also, the half-life at 0.8 µM in [4] is less than 6 min. Moreover, the solubility kinetic in [5] turned out to be 10.9 µM (≈ 4.89 µg/mL).
As for `Cc1cccc(C(=O)N[C@H]2C(=O)Nc3c(c(C)nn3-c3ccccc3)[C@@H]2c2ccc(F)cc2)c1` (racemic), the EC50 in the data set with BJ and with HCC95 [2] was more than 25 µM throughout. The outcome in the data set on HCC95 [3] was inactive.
Take `Cc1cccc(C(=O)N[C@@H]2C(=O)Nc3c(c(C)nn3C3CCCC3)[C@@H]2c2ccc(F)cc2)c1` (racemic): in data set [1], the IC50 came to 0.3 µM. For the same compound, the EC50 with BJ and with HCC95 [2] was more than 25 µM in each case. The same compound gave a half-life at 0.8 µM in data set [4] of 30 min. In addition, in data set [5], the solubility kinetic was found to be 17.1 µM (≈ 7.64 µg/mL).
In data set [1], `Cc1cccc(C(=O)N[C@@H]2C(=O)Nc3c(c(C)nn3-c3ccccc3)[C@@H]2c2ccc(F)cc2)c1` (racemic) returned an IC50 of 1.4 µM. The EC50 in the data set on BJ and with HCC95 [2] was more than 25 µM throughout. Besides, the half-life at 0.8 µM in data set [4] is 66 min. For the same compound, the solubility kinetic in data set [5] was found to be 5.5 µM (≈ 2.5 µg/mL).
With `CCn1nc(C)c2c1NC(=O)[C@@H](NC(=O)c1cccc(C)c1)[C@H]2c1ccc(F)cc1` (racemic), the EC50 in the data set with BJ and in the data set with HCC95 [2] was more than 25 µM throughout. In data set [4], this compound had a half-life at 0.8 µM of 36 min. The solubility kinetic in data set [5] is 92.8 µM (≈ 37.7 µg/mL).
Consider `CCN1C(=O)[C@@H](NC(=O)c2cccc(C)c2)[C@@H](c2ccc(F)cc2)c2c(C)nn(C3CC3)c21` (racemic), for which the IC50 in [1] is 0.2 µM. The EC50 with BJ and in the data set on HCC95 [2] was more than 25 µM each time. The same compound displayed a half-life at 0.8 µM in data set [4] of less than 6 min. The solubility kinetic in data set [5] is 46.1 µM (≈ 20.6 µg/mL).
In the case of `CCN1C(=O)[C@@H](NC(=O)c2cccc(C)c2)[C@@H](c2ccc(F)cc2)c2c(C)nn(-c3ccccc3)c21` (relative stereo), the EC50 in the data set with BJ and in the data set with HCC95 [2] was more than 25 µM throughout. In [6], the inhibition result was “Active”. Moreover, the inhibition result in data set [7], in data set [8] and in data set [9] was “inactive” throughout. Moreover, the result in the data set with HCC95 [3] was inactive.
Regarding `Cc1ccc([C@H]2c3c(C)nn(-c4ccccc4)c3NC(=O)[C@H]2NC(=O)c2cccc(C)c2)cc1` (relative stereo), the IC50 in [1] was determined as 5.1 µM. Besides, the EC50 in the data set with BJ and with HCC95 [2] was more than 25 µM each time. Besides, the half-life at 0.8 µM in [4] is 18 min. The solubility kinetic in data set [5] stood at 1.1 µM (≈ 0.496 µg/mL).
As for `CCC(C)n1nc(C)c2c1NC(=O)[C@@H](NC(=O)c1cccc(C)c1)[C@H]2c1ccc(F)cc1` (stereo in doubt; 22a), half-maximal inhibition in data set [1] (IC50) was put at 0.7 µM.
As to `CCC(C)n1nc(C)c2c1NC(=O)[C@@H](NC(=O)c1cccc(C)c1)[C@H]2c1ccc(F)cc1` (stereo in doubt; 22b), the IC50 in [1] worked out at 0.6 µM.
